Source: ChEMBL document CHEMBL4270576, “Discovery of a benzenesulfonamide-based dual inhibitor of microsomal prostaglandin E2 synthase-1 and 5-lipoxygenase that favorably modulates lipid mediator biosynthesis in inflammation” (Eur J Med Chem, 2018)
The source made the active and inactive calls. No cut-off for these calls is given here.

Legend:
[1] = biological target: T1, Polyunsaturated fatty acid 5-lipoxygenase (Homo sapiens) (UniProt P09917); experiment: Inhibition of recombinant human 5-LO binding to FLAP expressed in HEK293 cells at 10 uM after 1 hr by DAPI staining-based immunofluorescence microscopic analysis; format: cell-based
T1 sequence (whole entry): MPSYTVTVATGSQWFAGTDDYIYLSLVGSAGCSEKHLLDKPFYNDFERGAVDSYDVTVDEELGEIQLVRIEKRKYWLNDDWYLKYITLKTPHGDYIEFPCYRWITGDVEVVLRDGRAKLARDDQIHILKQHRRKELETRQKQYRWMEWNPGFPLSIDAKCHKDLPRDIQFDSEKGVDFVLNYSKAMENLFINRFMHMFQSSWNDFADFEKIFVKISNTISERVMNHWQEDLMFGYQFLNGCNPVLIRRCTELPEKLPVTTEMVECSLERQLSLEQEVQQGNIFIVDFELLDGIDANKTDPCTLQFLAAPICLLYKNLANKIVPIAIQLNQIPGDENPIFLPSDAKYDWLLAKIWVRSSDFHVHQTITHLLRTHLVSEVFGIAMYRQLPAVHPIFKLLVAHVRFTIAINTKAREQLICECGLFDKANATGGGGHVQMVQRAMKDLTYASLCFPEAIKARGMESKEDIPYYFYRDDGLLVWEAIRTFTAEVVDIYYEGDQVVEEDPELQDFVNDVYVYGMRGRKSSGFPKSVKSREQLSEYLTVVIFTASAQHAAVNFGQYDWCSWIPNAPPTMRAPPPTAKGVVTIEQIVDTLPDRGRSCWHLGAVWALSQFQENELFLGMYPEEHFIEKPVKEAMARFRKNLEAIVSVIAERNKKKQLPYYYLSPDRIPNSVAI
Procedure, shortened: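 HEK293 cells stably expressing 5-LO/FLAP, treated with 10 µM compound for 10 min and then 2.5 µM A23187 for 20 min at 37 °C, fixed, and probed with anti-5-LO/anti-FLAP primaries. This was followed by oligonucleotide-linked secondaries (1 h, 37 °C), ligation, rolling-circle amplification and DAPI nuclear stain. Proximity ligation signals counted microscopically in 100 cells from three experiments.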

Neutrophil = experiment: Cytotoxicity against human neutrophils at 10 uM; format: cell-based
Homo sapiens [2] = species: Homo sapiens; experiment: Modulation of LO-mediated RvD2 level in human M2 macrophages derived from IL4-polarized human monocyte derived macrophages at 3 uM preincubated for 15 mins followed by Escherichia coli (O6:K2:H1) challenge for 90 mins by LC-MS/MS analysis
Procedure, shortened: (§1)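 Monocytes differentiated 6 days with M-CSF (20 ng/ml), then polarized 48 h with IL-4 20 ng/ml (M2). Cells (2 × 10^6) in PBS/1 mM CaCl2 pre-incubated 15 min at 37 °C with 3 µM compound or 0.1% DMSO, then challenged with E. coli O6:K2:H1 (1:50) for 90 min. Lipid mediators extracted by SPE with deuterated internal standards and quantified by UPLC-MS/MS as % of vehicle.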

[3] = biological target: T2, Polyunsaturated fatty acid lipoxygenase ALOX15 (Homo sapiens) (UniProt P16050); experiment: Modulation of 15-LO-mediated 7-HDHA level in human M2 macrophages derived from IL4-polarized human monocyte derived macrophages at 3 uM preincubated for 15 mins followed by Escherichia coli (O6:K2:H1) challenge for 90 mins by LC-MS/MS analysis; procedure, shortened: as §1
T2 sequence (whole entry): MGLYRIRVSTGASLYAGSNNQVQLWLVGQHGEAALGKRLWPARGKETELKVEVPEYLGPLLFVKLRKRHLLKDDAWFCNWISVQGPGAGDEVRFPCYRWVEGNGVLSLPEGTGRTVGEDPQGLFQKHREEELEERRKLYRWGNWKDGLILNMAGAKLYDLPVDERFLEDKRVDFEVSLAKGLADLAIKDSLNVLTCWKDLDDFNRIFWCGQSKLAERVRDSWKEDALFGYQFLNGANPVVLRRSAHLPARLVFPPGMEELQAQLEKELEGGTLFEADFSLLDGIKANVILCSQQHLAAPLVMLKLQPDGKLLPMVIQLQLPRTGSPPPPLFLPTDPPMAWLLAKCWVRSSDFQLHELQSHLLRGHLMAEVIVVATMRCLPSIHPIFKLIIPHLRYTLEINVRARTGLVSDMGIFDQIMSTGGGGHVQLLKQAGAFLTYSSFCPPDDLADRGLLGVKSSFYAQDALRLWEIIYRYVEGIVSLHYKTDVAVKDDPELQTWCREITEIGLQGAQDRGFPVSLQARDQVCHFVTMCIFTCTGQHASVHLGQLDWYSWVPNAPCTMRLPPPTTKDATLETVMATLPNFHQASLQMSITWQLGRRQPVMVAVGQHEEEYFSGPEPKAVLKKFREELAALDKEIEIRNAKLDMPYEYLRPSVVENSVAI

[4] = biological target: T1, Polyunsaturated fatty acid 5-lipoxygenase (Homo sapiens); experiment: Inhibition of 5-LO in human M1 macrophages derived from LPS/IFNgamma-polarized human monocyte derived macrophages assessed as effect on 5-HETE level at 3 uM preincubated for 15 mins followed by Escherichia coli (O6:K2:H1) challenge for 90 mins by LC-MS/MS analysis; set-up: scale not given: the % may be the effect or the level left
Procedure, shortened: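 Monocytes differentiated 6 days with GM-CSF (20 ng/ml) in RPMI/10% FCS, then polarized 48 h with LPS 100 ng/ml plus IFN-γ 20 ng/ml (M1). Cells (2 × 10^6) in PBS with 1 mM CaCl2 pre-incubated 15 min at 37 °C with 3 µM compound or 0.1% DMSO, then E. coli O6:K2:H1 (1:50) for 90 min. Methanol with deuterated standards added; SPE; UPLC-MS/MS; expressed as % of vehicle.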

[5] = biological target: T1, Polyunsaturated fatty acid 5-lipoxygenase (Homo sapiens); experiment: Inhibition of nuclear localization of 5-LO (unknown origin) expressed in HEK293 cells at 10 uM preincubated for 10 mins followed by Ca2+ ionophore A23187 stimulation for 20 mins and measured after 1 hr by DAPI staining-based immunofluorescence microscopic analysis; format: cell-based
Procedure, shortened: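 HEK293 cells stably expressing 5-LO and FLAP, on poly-L-lysine coverslips, pre-incubated 10 min with 10 µM compound or 0.1% DMSO, then stimulated with 2.5 µM A23187 for 20 min at 37 °C. After fixation and permeabilization, stained with anti-5-LO and anti-FLAP antibodies and fluorescent secondaries; imaged by immunofluorescence microscopy, 100 cells from three experiments.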

Cyclooxygenase = Cyclooxygenase (Homo sapiens, UniProt P35354+P23219); experiment: Modulation of COX1/2-mediated 11-HEPE level in human M2 macrophages derived from IL4-polarized human monocyte derived macrophages at 3 uM preincubated for 15 mins followed by Escherichia coli (O6:K2:H1) challenge for 90 mins by LC-MS/MS analysis; format: ADME; settings: 1.5 h; procedure, shortened: as §1
Homo sapiens [6] = species: Homo sapiens; experiment: Modulation of LO-mediated 5,15-DiHETE level in human M2 macrophages derived from IL4-polarized human monocyte derived macrophages at 3 uM preincubated for 15 mins followed by Escherichia coli (O6:K2:H1) challenge for 90 mins by LC-MS/MS analysis; procedure, shortened: as §1

inhibition [1]: Active | Activity (Homo sapiens [2]): 128% | Activity [3]: 107% | Activity [4]: 35% | inhibition [5]: inactive | Activity (Cyclooxygenase): 107% | Activity (Homo sapiens [6]): 122%
SMILES: O=C(O)c1ccc(N(Cc2cccc(OCc3ccccc3)c2)S(=O)(=O)c2ccc(-c3ccccc3)cc2)cc1
Activity (Neutrophil): Non-Toxic
